Experimental data reported in PMC7983942 (Clinical Pharmacology and Therapeutics, 2020).
Numbering of substitutions follows the chain as printed.

What was measured:
Assay type in all cases: in vitro ADME
OATP1B3 = target: T1, OATP1B3 (Homo sapiens, UniProt Q9NPD5); test: Uptake into transporter-transfected vs wild-type HEK293 cells; conditions: rosuvastatin 1 µM, two to four minutes
T1 sequence (Q9NPD5 1-702): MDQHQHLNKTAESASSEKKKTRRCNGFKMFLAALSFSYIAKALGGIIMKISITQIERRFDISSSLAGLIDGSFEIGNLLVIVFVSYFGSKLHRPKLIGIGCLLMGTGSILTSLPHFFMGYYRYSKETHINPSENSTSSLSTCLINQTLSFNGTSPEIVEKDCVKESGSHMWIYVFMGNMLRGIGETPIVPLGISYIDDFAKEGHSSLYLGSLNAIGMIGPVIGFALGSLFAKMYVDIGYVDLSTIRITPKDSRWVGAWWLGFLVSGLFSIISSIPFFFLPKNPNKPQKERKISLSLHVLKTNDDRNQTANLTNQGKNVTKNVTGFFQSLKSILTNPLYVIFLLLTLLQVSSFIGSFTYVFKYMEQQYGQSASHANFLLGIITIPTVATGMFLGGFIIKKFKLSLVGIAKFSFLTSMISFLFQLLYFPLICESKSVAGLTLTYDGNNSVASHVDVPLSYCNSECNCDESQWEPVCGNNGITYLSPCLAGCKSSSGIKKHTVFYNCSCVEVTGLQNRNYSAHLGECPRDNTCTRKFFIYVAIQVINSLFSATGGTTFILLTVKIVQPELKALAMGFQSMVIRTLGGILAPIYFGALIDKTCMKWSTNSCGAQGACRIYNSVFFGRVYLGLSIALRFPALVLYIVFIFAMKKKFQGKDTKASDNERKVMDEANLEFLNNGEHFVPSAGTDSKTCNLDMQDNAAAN
Method in brief: (§1)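 HEK293 cells stably transfected with OATP1B1*1A, OATP1B3 or OATP2B1, plus wild-type cells, were seeded on poly-D-lysine plates. Culture was 48 h at 37°C in DMEM with 10% FBS, pyruvate, nonessential amino acids and GlutaMAX. Test compound was 1 µM for 2 min; rosuvastatin probe was 1 µM over 2–4 min. Cells were washed four times in ice-cold buffer and lysed in methanol with internal standard. Readouts were uptake ratio versus wild-type and glucuronide/probe ratio of ratios; mean ± SD, n=3 in one experiment.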

OATP1B1*15 = target: T2, OATP1B1*15 (Homo sapiens, UniProt Q9Y6L6, N130D/V174A); test: Uptake into OATP1B1 variant-transfected vs wild-type HEK293 cells; conditions: for Uptake ratio (vs. wild‐type HEK293 cells): 2 minutes
T2 sequence (Q9Y6L6 1-691 N130D/V174A): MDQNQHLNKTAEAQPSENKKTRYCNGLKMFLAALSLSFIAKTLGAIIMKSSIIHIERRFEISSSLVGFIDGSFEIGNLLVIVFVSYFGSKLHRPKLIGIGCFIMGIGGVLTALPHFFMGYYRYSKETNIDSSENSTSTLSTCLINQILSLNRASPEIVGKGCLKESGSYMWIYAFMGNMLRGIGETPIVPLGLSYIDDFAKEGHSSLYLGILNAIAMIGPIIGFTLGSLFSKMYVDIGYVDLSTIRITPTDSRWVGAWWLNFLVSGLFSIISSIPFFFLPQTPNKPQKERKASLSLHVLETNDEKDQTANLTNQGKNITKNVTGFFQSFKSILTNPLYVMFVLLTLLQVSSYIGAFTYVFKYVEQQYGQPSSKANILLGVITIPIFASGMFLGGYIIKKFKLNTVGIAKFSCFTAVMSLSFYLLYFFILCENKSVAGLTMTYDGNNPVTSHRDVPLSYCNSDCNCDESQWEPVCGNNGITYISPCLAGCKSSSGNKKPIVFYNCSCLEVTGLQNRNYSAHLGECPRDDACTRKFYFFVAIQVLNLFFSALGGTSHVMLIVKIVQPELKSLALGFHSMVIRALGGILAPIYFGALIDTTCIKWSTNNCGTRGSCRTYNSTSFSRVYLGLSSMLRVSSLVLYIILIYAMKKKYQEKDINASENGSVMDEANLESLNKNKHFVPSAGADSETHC
Method in brief: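 HEK293 cells stably expressing an OATP1B1 variant, alongside wild-type HEK293, were seeded at 0.5–1.2 × 10⁵ cells/well on poly-D-lysine plates. They grew 48 h at 37°C and 5% CO₂ in DMEM with 10% FBS, 1% pyruvate, nonessential amino acids and GlutaMAX. Substrate was 1 µM (0.5 µM where footnoted) for 2 min, then four ice-cold buffer washes and methanol lysis with internal standard. Uptake ratio (transfected/wild-type) is expressed as % of OATP1B1*14 in the same experiment; n=3 determinations.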

OATP1B1*1A = target: T3, OATP1B1*1A (Homo sapiens, UniProt Q9Y6L6); test: Uptake into transporter-transfected vs wild-type HEK293 cells
T3 sequence (Q9Y6L6 1-691): T2 sequence (Q9Y6L6 1-691 N130D/V174A) with D130N, A174V
Method in brief: as §1

[1] = experiment 1, substrate concentration 0.5 µM

Uptake ratio (vs. wild‐type HEK293 cells), probe (OATP1B3): 69.8 ± 1.9
Uptake ratio as percentage of OATP1B1*14 in the same experiment (OATP1B1*15; [1]): 15%
Uptake ratio (vs. wild‐type HEK293 cells) (OATP1B1*15; [1]): 2.3 ± 0.2
Uptake ratio as percentage of OATP1B1*14 in the same experiment (OATP1B1*15; experiment 2, substrate 1 µM): 13%
Uptake ratio (vs. wild‐type HEK293 cells) (OATP1B1*15; experiment 2, substrate 1 µM): 5.0 ± 0.2
Uptake ratio (vs. wild‐type HEK293 cells) (OATP1B1*1A; experiment 3, substrate 1 µM, 2 minutes): 51 ± 1.4
Uptake ratio (vs. wild‐type HEK293 cells), probe (OATP1B1*1A; rosuvastatin 1 µM, two to four minutes): 51.3 ± 1.4
SMILES: CC(C)c1nc(N(C)S(C)(=O)=O)nc(-c2ccc(F)cc2)c1/C=C/[C@@H](O)C[C@@H](O)CC(=O)O [Rosuvastatin]
